Activity calls are given as the source filed them. No cut-off for these calls is given here.
What was measured:
[1] = target: T1, Lanosterol 14-alpha demethylase (Homo sapiens, UniProt Q16850); test: Binding affinity to human His-tagged CYP51 expressed in Escherichia coli
T1 sequence (Q16850 whole entry): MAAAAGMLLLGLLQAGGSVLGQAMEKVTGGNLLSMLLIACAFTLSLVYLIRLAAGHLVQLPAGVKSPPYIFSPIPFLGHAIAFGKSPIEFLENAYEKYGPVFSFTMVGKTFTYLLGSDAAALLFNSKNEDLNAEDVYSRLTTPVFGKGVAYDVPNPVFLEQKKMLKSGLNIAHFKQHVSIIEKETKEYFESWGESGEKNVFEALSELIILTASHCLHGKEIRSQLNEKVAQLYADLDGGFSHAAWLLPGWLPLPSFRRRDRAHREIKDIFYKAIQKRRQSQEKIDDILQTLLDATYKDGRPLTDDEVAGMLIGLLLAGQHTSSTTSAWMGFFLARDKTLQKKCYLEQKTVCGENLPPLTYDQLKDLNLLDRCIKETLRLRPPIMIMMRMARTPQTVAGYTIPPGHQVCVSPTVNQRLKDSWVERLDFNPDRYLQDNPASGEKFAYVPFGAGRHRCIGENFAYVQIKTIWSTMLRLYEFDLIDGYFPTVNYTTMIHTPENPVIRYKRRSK
Outline: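 Purified His-tagged human CYP51 titrated with inhibitor at room temperature in 50 mM phosphate, 100 mM NaCl, 0.1 mM EDTA, 10% glycerol. Difference spectra recorded 350-500 nm; A412–A432 plotted against inhibitor concentration. Enzyme 0.5 or 2 µM, titration ranges 0.25-400 µM depending on compound. Apparent Kd from hyperbolic nonlinear fit of free inhibitor; three repeats per compound.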

[2] = tested on: HepG2; test: Ex vivo inhibition of CYP51 mediated cholesterol biosynthesis in human HepG2 cells assessed as increase in lanosterol accumulation at 10 uM relative to control
[3] = target: T2, Delta(14)-sterol reductase TM7SF2 (Homo sapiens) (UniProt O76062); test: Inhibition of Delta-(14)-sterol reductase in human HepG2 cells assessed as accumulation of FF-MAS; assay type: cell-based
T2 sequence (whole entry): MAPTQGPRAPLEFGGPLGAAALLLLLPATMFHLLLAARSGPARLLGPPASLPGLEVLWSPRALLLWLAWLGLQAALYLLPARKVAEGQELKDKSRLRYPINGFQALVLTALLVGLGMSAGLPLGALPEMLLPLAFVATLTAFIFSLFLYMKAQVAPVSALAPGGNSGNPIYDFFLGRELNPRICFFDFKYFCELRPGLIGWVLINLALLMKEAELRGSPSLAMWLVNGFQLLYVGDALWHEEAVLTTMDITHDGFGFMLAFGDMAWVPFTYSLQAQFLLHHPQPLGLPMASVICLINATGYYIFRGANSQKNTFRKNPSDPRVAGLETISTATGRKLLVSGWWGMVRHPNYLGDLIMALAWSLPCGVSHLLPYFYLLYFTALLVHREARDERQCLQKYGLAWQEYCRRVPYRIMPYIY
Outline: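 HepG2 cells grown 24 h at 37 °C, 5% CO2 in DMEM high with 5% calf serum, then 10 µM compound for 24 h. Fresh medium with [3H]acetate (40 µCi/ml) for 4 h. Sterols extracted from homogenate with ergosterol internal standard, separated by reversed-phase HPLC (100% acetonitrile, 40 °C) with radioactivity detection. Read as ratios to untreated cells: two experiments × two replicas, mean of 8 ratios ± SD.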

Row | Compound | Kd [1] [µM] | Activity [2] | Activity [3]
1 | Br.CCCN(CCc1cccnc1)CC(O)c1cccnc1 (centres undefined) | 260 | 1 | 
2 | Br.CCCN(CCc1ccc(OC)c(OC)c1)CC(O)c1cccnc1 (centres undefined) | 29.2 | 1.8 | 
3 | CC(=O)N1CCN(c2ccc(OC[C@H]3CO[C@](Cn4ccnc4)(c4ccc(Cl)cc4Cl)O3)cc2)CC1 [KETOCONAZOLE] | 0.11 |  | 
4 | Br.CCCN(CCc1ccc(Cl)c(Cl)c1)CC(O)c1cc(C)ccn1 (centres undefined) | > 1000 | 1.2 | 
5 | Br.CCCN(CCc1ccc2ccccc2c1)CC(O)c1cccnc1 (centres undefined) | 0.34 | 5 | 
6 | CCCN(CCc1cccnc1)CCc1cccc(F)c1 |  |  | Active
7 | Br.CCCN(CCc1ccc(Cl)c(Cl)c1)CC(O)c1cccnc1 (centres undefined) | 0.4 | 6 | 
8 | Br.CCCN(CCc1ccc(F)c(F)c1)CC(O)c1cccnc1 (centres undefined) | 27 | 1.9 | 

Source: ChEMBL document CHEMBL1143909, “Novel cholesterol biosynthesis inhibitors targeting human lanosterol 14alpha-demethylase (CYP51)” (Bioorg Med Chem, 2008)
